From ChEMBL document CHEMBL1129731, “The chemistry of pseudomonic acid. 17. Dual-action C-1 oxazole derivatives of pseudomonic acid having an extended spectrum of antibacterial activity” (J Med Chem, 1996)
In brackets after ≈: the same amount, converted by molar mass.

Key:
Mus musculus [1] = experiment: Total […] dose against Staphylococcus aureus after sc administration (1+5 hr post infection) to mouse; conditions: in vivo
Bacteroides fragilis = experiment: compound was tested for antibacterial activity Bacteroides fragilis NCTC 10581.; type: functional
Enterobacter cloacae = experiment: compound was tested for antibacterial activity against Ent. cloacae N1.; type: functional
Escherichia coli [2] = experiment: compound was tested for antibacterial activity against Escherichia coli DC0.; type: functional
Escherichia coli [3] = experiment: compound was tested for antibacterial activity against Escherichia coli DC2.; type: functional
Summary of the method: (§1)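 Broth microdilution in Mueller–Hinton broth; overnight broth cultures added to final 5 × 10^5 cfu/mL; incubated 37 °C, 18 h. MIC (µg/mL) taken as lowest concentration inhibiting growth.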

Enterococcus faecalis = experiment: compound was tested for antibacterial activity against Ent. faecalis I; type: functional
Summary of the method: as §1

Haemophilus influenzae = experiment: compound was tested for antibacterial activity against Haemophilus influenzae Q1.; type: functional
Summary of the method: (§2)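 Broth microdilution in Mueller–Hinton broth supplemented (final) with 5% heat-inactivated horse serum, 0.02 mg/mL hematin and 0.08 mg/mL NAD; inoculum 5 × 10^5 cfu/mL from overnight broth cultures; 37 °C for 18 h; MIC (µg/mL) read as lowest concentration inhibiting growth.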

Klebsiella pneumoniae = experiment: compound was tested for antibacterial activity against Klebsiella pneumoniae E70.; type: functional
Summary of the method: as §1

Moraxella catarrhalis = experiment: compound was tested for antibacterial activity against Moraxella catarrhalis 1502.; type: functional
Summary of the method: as §2

Proteus mirabilis = experiment: compound was tested for antibacterial activity against Pr. mirabilis C889.; type: functional
Summary of the method: as §1

Pseudomonas aeruginosa = experiment: compound was tested for antibacterial activity against Pseudomonas aeruginosa K799 wt.; type: functional
Summary of the method: as §1

[4] = test system: Staphylococcus epidermidis; experiment: compound was tested for antibacterial activity aagainst Staphylococcus epidermidis PHLN 20.; type: functional
Summary of the method: as §1

Streptococcus pneumoniae = experiment: compound was tested for antibacterial activity against Strep. pneumoniae 1761.; type: functional
Summary of the method: as §2

Staphylococcus aureus [5] = experiment: compound was tested for antibacterial activity against Staphylococcus aureus F 89.; type: functional
Summary of the method: as §1

Staphylococcus aureus [6] = experiment: compound was tested for antibacterial activity against Staphylococcus aureus NCTC 6571.; type: functional
Summary of the method: as §1

Streptococcus pyogenes = experiment: compound was tested for antibacterial activity against Streptococcus pyogenes CN10.; type: functional
Summary of the method: as §2

Staphylococcus aureus [7] = experiment: compound was tested for antibacterial activity against Staphylococcus aureus C 37.; type: functional
[8] = target: Isoleucine--tRNA ligase, Staphylococcus aureus (UniProt P41972); experiment: compound was tested for inhibitory activity of isoleucyl-tRNA synthetase (IRS).
Staphylococcus aureus [9] = experiment: Minimal inhibitory concentration against Staphylococcus aureus Smith; type: functional
Summary of the method: as §1

Mus musculus [10] = experiment: Total […] dose against Staphylococcus aureus after po administration (1+5 hr post infection) to mouse; type: organism-based; conditions: in vivo
Summary of the method: (§3)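 CD1 male mice, groups of five, infected ip with S. aureus Smith, 1.3 × 10^10 cfu (po groups) or 5 × 10^9 cfu (sc groups); dosed po or sc at 1 + 5 h postinfection, 0.2 mL/mouse. CD50 = total dose protecting 50% of mice from death, scored day 2 postinfection.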

Mus musculus [11] = experiment: Total […] dose against Staphylococcus aureus after sc administration (1+5 hr post infection) to mouse; type: organism-based; conditions: in vivo
Summary of the method: as §3

Isoleucine--tRNA ligase = target: T1, Isoleucine--tRNA ligase (Staphylococcus aureus, UniProt P41972); experiment: Inhibitory activity against isoleucyl-tRNA synthetase (IRS) of Staphylococcus aureus; type: functional
T1 sequence (P41972 whole entry): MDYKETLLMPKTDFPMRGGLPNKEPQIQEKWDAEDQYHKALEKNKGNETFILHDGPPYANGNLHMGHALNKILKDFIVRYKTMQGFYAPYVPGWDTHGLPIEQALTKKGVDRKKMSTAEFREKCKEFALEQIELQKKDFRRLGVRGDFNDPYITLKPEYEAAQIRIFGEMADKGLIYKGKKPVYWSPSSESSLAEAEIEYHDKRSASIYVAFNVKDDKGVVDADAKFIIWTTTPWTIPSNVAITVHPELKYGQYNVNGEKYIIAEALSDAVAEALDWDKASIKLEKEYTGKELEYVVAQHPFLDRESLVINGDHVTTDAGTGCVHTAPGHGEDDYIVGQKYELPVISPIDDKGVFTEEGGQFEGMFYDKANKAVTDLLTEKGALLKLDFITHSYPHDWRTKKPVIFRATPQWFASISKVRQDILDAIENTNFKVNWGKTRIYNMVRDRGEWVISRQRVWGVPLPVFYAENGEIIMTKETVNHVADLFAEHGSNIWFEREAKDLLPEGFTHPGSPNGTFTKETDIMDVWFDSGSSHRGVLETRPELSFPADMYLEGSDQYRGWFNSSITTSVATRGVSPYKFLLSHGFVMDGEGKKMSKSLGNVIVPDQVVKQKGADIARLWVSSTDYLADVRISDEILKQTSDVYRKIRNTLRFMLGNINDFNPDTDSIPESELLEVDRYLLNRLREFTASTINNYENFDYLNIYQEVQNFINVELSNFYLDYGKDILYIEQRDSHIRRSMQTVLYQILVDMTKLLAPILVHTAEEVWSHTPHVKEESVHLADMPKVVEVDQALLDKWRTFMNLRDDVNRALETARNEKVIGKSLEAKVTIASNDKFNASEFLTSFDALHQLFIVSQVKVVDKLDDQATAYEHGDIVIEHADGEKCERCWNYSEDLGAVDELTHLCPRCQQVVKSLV

SMILES: CN[C@H](CC(C)C)C(=O)N[C@H]1C(=O)N[C@@H](CC(N)=O)C(=O)N[C@H]2C(=O)N[C@H]3C(=O)N[C@H](C(=O)N[C@H](C(=O)O)c4cc(O)cc(O)c4-c4cc3ccc4O)[C@H](O)c3ccc(c(Cl)c3)Oc3cc2cc(c3O[C@@H]2O[C@H](CO)[C@@H](O)[C@H](O)[C@H]2O[C@H]2C[C@](C)(N)[C@H](O)[C@H](C)O2)Oc2ccc(cc2Cl)[C@H]1O [VANCOMYCIN]
- CD50 (Mus musculus [1]): 3.8 mg/kg

SMILES: C/C(=C\c1ncc(-c2ncc([N+](=O)[O-])n2C)o1)C[C@@H]1OC[C@H](C[C@@H]2O[C@H]2[C@@H](C)[C@H](C)O)[C@@H](O)[C@H]1O
- MIC (Bacteroides fragilis): 0.5 µg/mL (≈ 1.02 µM)
- MIC (Enterobacter cloacae): > 64 µg/mL
- MIC (Escherichia coli [2]): > 64 µg/mL
- MIC (Escherichia coli [3]): 1 µg/mL (≈ 2.03 µM)
- MIC (Enterococcus faecalis): 64 µg/mL (≈ 130 µM)
- MIC (Haemophilus influenzae): < 0.06 µg/mL
- MIC (Klebsiella pneumoniae): > 64 µg/mL
- MIC (Moraxella catarrhalis): 0.25 µg/mL (≈ 0.508 µM)
- MIC (Proteus mirabilis): > 64 µg/mL
- MIC (Pseudomonas aeruginosa): > 64 µg/mL
- MIC [4]: < 0.06 µg/mL
- MIC (Streptococcus pneumoniae): 0.5 µg/mL (≈ 1.02 µM)
- MIC (Staphylococcus aureus [5]): > 64 µg/mL
- MIC (Staphylococcus aureus [6]): 2 µg/mL (≈ 4.06 µM)
- MIC (Streptococcus pyogenes): 0.25 µg/mL (≈ 0.508 µM)
- MIC (Staphylococcus aureus [7]): > 64 µg/mL
- IC50 [8]: 0.0007 µg/mL (≈ 0.00142 µM)

SMILES: CC1(C)S[C@@H]2[C@H](NC(=O)[C@H](N)c3ccc(O)cc3)C(=O)N2[C@H]1C(=O)O [AMOXICILLIN]
- MIC (Staphylococcus aureus [9]): 0.25 µg/mL (≈ 0.684 µM)
- CD50 (Mus musculus [10]): 0.24 mg/kg
- CD50 (Mus musculus [11]): 0.28 mg/kg

SMILES: C/C(=C\c1ncc(-c2ccc([N+](=O)[O-])cc2)o1)C[C@@H]1OC[C@H](C[C@@H]2O[C@H]2[C@@H](C)[C@H](C)O)[C@@H](O)[C@H]1O
- MIC (Bacteroides fragilis): > 64 µg/mL
- MIC (Enterobacter cloacae): 32 µg/mL (≈ 65.5 µM)
- MIC (Escherichia coli [2]): 64 µg/mL (≈ 131 µM)
- MIC (Escherichia coli [3]): < 0.06 µg/mL
- MIC (Enterococcus faecalis): 32 µg/mL (≈ 65.5 µM)
- MIC (Haemophilus influenzae): 0.25 µg/mL (≈ 0.512 µM)
- IC50 (Isoleucine--tRNA ligase): 7.98 nM
- MIC (Klebsiella pneumoniae): > 64 µg/mL
- MIC (Moraxella catarrhalis): 1 µg/mL (≈ 2.05 µM)
- MIC (Proteus mirabilis): > 64 µg/mL
- MIC (Pseudomonas aeruginosa): > 64 µg/mL
- MIC [4]: 0.125 µg/mL (≈ 0.256 µM)
- MIC (Streptococcus pneumoniae): < 0.06 µg/mL
- MIC (Staphylococcus aureus [5]): > 64 µg/mL
- MIC (Staphylococcus aureus [6]): 0.125 µg/mL (≈ 0.256 µM)
- MIC (Streptococcus pyogenes): 0.125 µg/mL (≈ 0.256 µM)
- MIC (Staphylococcus aureus [7]): > 64 µg/mL
